From ChEMBL document CHEMBL3351544, “Discovery of (S)-1-(1-(Imidazo[1,2-a]pyridin-6-yl)ethyl)-6-(1-methyl-1H-pyrazol-4-yl)-1H-[1,2,3]triazolo[4,5-b]pyrazine (volitinib) as a highly potent and selective mesenchymal-epithelial transition factor (c-Met) inhibitor in clinical development for treatment of cancer” (J Med Chem, 2014)
≈ marks a conversion by molar mass, not a printed value.

What was measured:
NCI-H441 = assay: Antiproliferative activity against human NCI-H441 cells assessed as HGF-induced proliferation after 72 hrs by MTT assay; settings: NCI-H441, 72 h
[1] = Metabolic stability in mouse liver microsomes assessed as compound remaining at 1 uM after 30 mins; format: ADME; settings: read-out: Stability
In short: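 Compound at 1 µM incubated in duplicate with mouse liver microsomes (0.5 mg/mL). Final 3 mM MgCl2 and 1 mM EDTA, NADPH-regenerating system in 50 mM potassium phosphate, pH 7.4. Incubated at 37 °C for 0 and 30 min, DMSO at most 0.1%. Quenched with cold acetonitrile containing internal standard, centrifuged, supernatant analysed. Reported as % parent remaining.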

[2] = Solubility of the compound in aqueous buffer at pH 1.2 by HPLC method; format: physicochemical
In short: (§1)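 Excess solid shaken 48 h at 20 °C in pH 1.2 KCl/HCl buffer or pH 7.4 sodium phosphate buffer. Centrifuged 10 min at 4000 rpm, supernatant diluted in mobile phase and quantified by HPLC.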

[3] = biological target: T1, Hepatocyte growth factor receptor (Homo sapiens, UniProt P08581); assay: Inhibition of c-Met autophosphorylation in human NCI-H441 cells for 1 hr by ELISA; format: cell-based
[4] = Metabolic stability in human liver S9 fraction assessed as compound remaining in absence of NADPH at 1 mg/mL after 60 mins by LC-MS/PDA analysis; format: ADME; settings: read-out: Stability
In short: (§2)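 Compound incubated at 37 °C for 0 and 60 min with human liver S9 (1 mg/ml). Buffer was 50 mM potassium phosphate, pH 7.4, with 3 mM MgCl2 and 1 mM EDTA, with or without an NADPH-regenerating system. Stopped with ice-cold acetonitrile, supernatant dried and reconstituted in 50% methanol. Analysed by LC-MSn/PDA; relative amounts estimated from UV peak intensity at 348 nm.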

[5] = Antitumor activity against human U87MG cells xenografted in mouse model assessed as tumor growth inhibition at 10 mg/kg, po once daily up to 21 days; format: functional, U-87MG ATCC; settings: U-87 MG, 504 h, read-out: TGI
In short: (§3)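 Female athymic nude mice, 6-8 weeks old, inoculated in the flank with 3×10^6 U87MG glioma cells. Randomised once tumours reached 200 mm3. Dosed orally once daily for 21 days in 0.5% CMC-Na, pH 2.1, against vehicle controls. Tumour size measured 2-3 times weekly; volume = L×W²/2. %TGI from change in mean volume, first to last treatment day. Body weight recorded.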

[6] = Plasma clearance in ICR mouse at 2.5 mg/kg, iv; format: ADME, organism-based; set-up: dose 2.5 mg/kg, route intravenous
In short: (§4)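 Male ICR mice, n=3, given 2.5 mg/kg iv in saline containing 10% Solutol HS 15, 10% ethanol and 0.25% DMSO. Blood sampled at staggered times from 5 min to 24 h. Plasma concentrations measured by LC/MS/MS. Parameters derived from the iv dosing.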

U-87MG ATCC = assay: Antitumor activity against human U87MG cells xenografted in mouse model assessed as tumor growth inhibition at 1 to 10 mg/kg, po once daily up to 21 days; format: functional, organism-based
In short: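 Female athymic nude mice (6-8 weeks) inoculated in the flank with U87MG glioma cells (3×10^6/mouse). At 200 mm3 tumours, randomized to vehicle or treatment. Oral dosing once daily at 1.0, 2.5 and 10.0 mg/kg in 0.5% CMC-Na, pH 2.1, for 21 days. Tumour size measured 2-3 times weekly, TV=(L×W²)/2. %TGI from mean volume change from first to last treatment day versus vehicle.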

[7] = Cmax in ICR mouse at 14.1 mg/kg, po; format: ADME, organism-based; set-up: dose 14.1 mg/kg, route oral; settings: in vivo
In short: (§5)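 Male ICR mice, n=3. Oral dose 14.1 mg/kg as a suspension in 0.5% CMC acidified with HCl to pH 2.1. Paired iv arm at 2.5 mg/kg in saline with 10% Solutol HS 15, 10% ethanol and 0.25% DMSO. Staggered blood sampling between 5 min and 24 h post-dose. Plasma levels measured by LC/MS/MS.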

[8] = Half life in ICR mouse at 14.1 mg/kg, po; format: ADME, organism-based; set-up: dose 14.1 mg/kg, route oral; settings: in vivo; in short: as §5
[9] = Solubility of the compound in aqueous buffer at pH 7.4 by HPLC method; format: physicochemical; in short: as §1
[10] = AUC (0 to 8 hrs) in ICR mouse at 14.1 mg/kg, po; format: ADME, organism-based; set-up: time < 8 hr, dose 14.1 mg/kg, route oral; settings: plasma; in short: as §5
Mus musculus [11] = assay: Inhibition of c-Met autophosphorylation in mouse xenografted with human NCI-H441 cells at 3 mg/kg, po administered as single doss after 6 hrs by ELISA method; format: functional; settings: NCI-H441, 6 h
In short: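 Female athymic mice, 6-8 weeks old, n=4, co-implanted subcutaneously with 2×10^6 NCI-H441 cells and 1×10^6 HGF-secreting MRC-5 cells. At 300 mm3, about two weeks, given a single 3 mg/kg oral dose in 0.5% CMC, pH 2.1. Tumours harvested at 6 h and homogenised in lysis buffer with phosphatase and protease inhibitors. Phospho-Met and total Met measured by ELISA, compared with vehicle.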

[12] = Oral bioavailability in ICR mouse at 14.1 mg/kg; format: ADME, organism-based; settings: in vivo; in short: as §5
[13] = biological target: T1, Hepatocyte growth factor receptor; assay: Inhibition of c-Met (unknown origin) using Poly E4Y substrate and ATP incubated for 45 mins by fluorescence polarization assay
Mus musculus [14] = assay: Toxicity in human U87MG cells xenografted mouse model assessed as body weight loss at 1 to 10 mg/kg, po once daily up to 21 days; format: organism-based, U-87MG ATCC; set-up: dose 1-10 mg/kg, route oral; settings: in vivo, 504 h; in short: as §3
[15] = Antitumor activity against human U87MG cells xenografted in mouse model assessed as tumor growth inhibition at 1 mg/kg, po once daily up to 21 days; format: functional, U-87MG ATCC; settings: U-87 MG, 504 h, read-out: TGI; in short: as §3
[16] = Metabolic stability in human liver S9 fraction assessed as compound remaining in presence of NADPH at 1 mg/mL after 60 mins by LC-MS/PDA analysis; format: ADME, subcellular; settings: read-out: Stability; in short: as §2
[17] = Apparent volume of distribution in ICR mouse at 2.5 mg/kg, iv; format: ADME, organism-based; set-up: dose 2.5 mg/kg, route intravenous; settings: in vivo, read-out: Vz; in short: as §4
[18] = Antitumor activity against human U87MG cells xenografted in mouse model assessed as tumor growth inhibition at 2.5 mg/kg, po once daily up to 21 days; format: functional, U-87MG ATCC; settings: U-87 MG, 504 h, read-out: TGI; in short: as §3

SMILES: OCCn1cc(-c2cnc3nnn(Cc4ccc5nccn5c4)c3n2)cn1
- IC50 (NCI-H441): 184 nM

SMILES: FC(F)(F)Cn1cc(-c2cnc3nnn(Cc4ccn5nccc5c4)c3n2)cn1
- remaining at 0.5 h, 1 µM [1]: 63.6%
- IC50 (NCI-H441): 77 nM

SMILES: FC(F)(F)Cn1cc(-c2cnc3nnn(Cc4n[nH]c5ncccc45)c3n2)cn1
- remaining at 0.5 h, 1 µM [1]: 83%
- IC50 (NCI-H441): 70 nM

SMILES: C[C@@H](c1ccn2nccc2c1)n1nnc2ncc(-c3cnn(CCO)c3)nc21
- IC50 (NCI-H441): 16 nM

SMILES: Cn1cc(-c2cnc3nnn(Cc4ccc5ncnn5c4)c3n2)cn1
- IC50 (NCI-H441): 425 nM

SMILES: Cn1cc(-c2cnc3nnn(Cc4n[nH]c5ncccc45)c3n2)cn1
- remaining at 0.5 h, 1 µM [1]: 102%
- IC50 (NCI-H441): 66 nM

SMILES: C[C@H](c1ccn2nccc2c1)n1nnc2ncc(-c3cnn(CCO)c3)nc21
- IC50 (NCI-H441): 165 nM

SMILES: N#Cc1ccc(-c2cnc3nnn(Cc4n[nH]c5ncccc45)c3n2)cn1
- IC50 (NCI-H441): 172 nM

SMILES: N#Cc1ccc(-c2cnc3nnn(Cc4ccc5nccn5c4)c3n2)cn1
- IC50 (NCI-H441): 203 nM

SMILES: OCCn1cc(-c2cnc3nnn(Cc4c[nH]c5ncccc45)c3n2)cn1
- remaining at 0.5 h, 1 µM [1]: 82.6%
- IC50 (NCI-H441): 25 nM

SMILES: C[C@@H](c1ccc2nccn2c1)n1nnc2ncc(-c3cnn(C)c3)nc21 [SAVOLITINIB]
- IC50 (NCI-H441): 6 nM
- solubility [2]: 31.8 mg/mL (≈ 92.1 mM)
- IC50 [3]: 3 nM
- remaining at 1 h [4]: 99.7%
- inhibition in vivo at 10 mg/kg [5]: 92.8%
- clearance [6]: 11 mL/min/kg
- TGI (U-87MG ATCC): Dose-dependent effect
- Cmax [7]: 4950 ng/mL
- half-life [8]: 1.7 h
- solubility [9]: 0.02 mg/mL (≈ 0.0579 mM)
- AUC(0-t) at 8 h [10]: 5590 ng·h/mL
- inhibition in vivo at 3 mg/kg (Mus musculus [11]): 84.7%
- bioavailability [12]: 27.2%
- IC50 [13]: 5 nM
- Activity (Mus musculus [14]): Non-toxic
- inhibition in vivo at 1 mg/kg [15]: 52.8%
- remaining at 1 h [16]: 99.1%
- Vd [17]: 1.2 L/kg
- inhibition in vivo at 2.5 mg/kg [18]: 76.6%

SMILES: Cn1cc(-c2cnc3nnn(Cc4ccc5nccn5c4)c3n2)cn1
- remaining at 0.5 h, 1 µM [1]: 70.8%
- IC50 (NCI-H441): 73 nM
- clearance [6]: 71.3 mL/min/kg
- Cmax [7]: 1380 ng/mL
- half-life [8]: 1.3 h
- AUC(0-t) at 8 h [10]: 1070 ng·h/mL
- bioavailability [12]: 46%
- Vd [17]: 5.4 L/kg

SMILES: OCCn1cc(-c2cnc3nnn(Cc4n[nH]c5ncccc45)c3n2)cn1
- IC50 (NCI-H441): 287 nM

SMILES: OCCn1cc(-c2cnc3nnn(Cc4ccn5nccc5c4)c3n2)cn1
- remaining at 0.5 h, 1 µM [1]: 93.3%
- IC50 (NCI-H441): 66 nM
- clearance [6]: 21.5 mL/min/kg
- Cmax [7]: 1920 ng/mL
- half-life [8]: 3.7 h
- AUC(0-t) at 8 h [10]: 7000 ng·h/mL
- bioavailability [12]: 90.8%
- Vd [17]: 2.4 L/kg

SMILES: Cn1cc(-c2cnc3nnn(Cc4cc5cnccc5s4)c3n2)cn1
- remaining at 0.5 h, 1 µM [1]: 23.5%
- IC50 (NCI-H441): 177 nM

SMILES: Cn1cc(-c2cnc3nnn(Cc4cc5[nH]ncc5s4)c3n2)cn1
- remaining at 0.5 h, 1 µM [1]: 19.4%
- IC50 (NCI-H441): 178 nM

SMILES: C[C@H](c1ccc2nccn2c1)n1nnc2ncc(-c3cnn(C)c3)nc21
- IC50 (NCI-H441): 113 nM
- IC50 [3]: 32 nM
- IC50 [13]: 32 nM

SMILES: Cn1cc(-c2cnc3nnn(Cc4ccn5nccc5c4)c3n2)cn1
- remaining at 0.5 h, 1 µM [1]: 36.7%
- IC50 (NCI-H441): 183 nM

SMILES: C[C@@H](c1ccc2nccn2c1)n1nnc2nc(O)c(-c3cnn(C)c3)nc21
- solubility [2]: 20.9 mg/mL (≈ 57.8 mM)
- solubility [9]: 0.02 mg/mL (≈ 0.0553 mM)

SMILES: Cn1cc(-c2cnc3nnn(Cc4ccc5ncccc5c4)c3c2)cn1
- IC50 [13]: > 1000 nM

SMILES: FC(F)(F)Cn1cc(-c2cnc3nnn(Cc4ccc5nccn5c4)c3n2)cn1
- IC50 (NCI-H441): 104 nM

SMILES: Cn1cc(-c2cnc3nnn(Cc4ccc5nccn5n4)c3n2)cn1
- IC50 (NCI-H441): 443 nM

SMILES: Fc1ccc(-c2cnc3nnn(Cc4ccc5nccn5c4)c3n2)cc1
- IC50 (NCI-H441): 116 nM
